According to ChEMBL document CHEMBL4425127 (J Med Chem, 2016):
The source made the active and inactive calls. No cut-off for these calls is given here.

System: Neuraminidase (Influenza A virus (strain A/Udorn/307/1972 H3N2)), P0DOF9 [E119V,I222L]
Assay: Binding affinity to zanamivir/oseltamivir resistant recombinant Influenza A virus (A/Moscow/10/99(H3N2)) Neuraminidase N2 E119V/I222L double mutant expressed in baculovirus infected insect cells at 100 to 1000 nM measured up to 160 sec by surface plasmon resonance analysis
Summary of the method: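 NA covalently immobilised on CM5 chip by amine coupling. Analyte passed over at several concentrations in running buffer. BSA served as negative control protein. Constants from a steady-state affinity model; triplicate experiments.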

COCCOCCOCCOCCOCCOCCOCCOCCOCCOCc1cn(CC(Cn2cc(COCCOCCOCCOCCOCCOCCOCCOCCOCCOC)nn2)(Cn2cc(COCCOCCOCCOCCOCCOCCOCCOCCOCCOC)nn2)Cn2cc(COCCOCCOCCOCCOCCOCCOCCOCCOCCOC)nn2)nn1
Activity: inactive
